# Bioassay records as filed in PubChem BioAssay.
# CCR6 antagonist: antagonists of human CCR6 receptor; hit rate 0.49% among 340,000; inhibition, % at 20 µM; P51684; AID 493098; CHO-K1 CCR6 PathHunter beta-arrestin, luminescence, CCL20-stimulated;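 active = compounds whose inhibition of the agonist-driven luminescence signal at 20 µM reaches about 50%, limit read from the data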;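 also: cells stimulated with CCL20 at 14 nM final; plate controls were DMSO with CCL20 for no effect and DMSO without agonist for full effect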
# APJ antagonist: APJ receptor antagonism; CHO-K1 APJ beta-arrestin complementation, luminescence; inhibition, % at 20 µM; hit rate 0.32% among 330,000; AID 2521;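 active = inhibition above about 40% at 20 µM, limit read from the data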;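 also: cells challenged with 10 nM apelin-13 agonist together with compound; plate controls were apelin-13 plus DMSO wells for no effect and DMSO wells lacking apelin-13 for full effect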
# CXCR6 block: CXCR6 (human) receptor inhibition | CHO-K1 PathHunter CXCR6 beta-arrestin, luminescence | inhibition, % at 20 µM | O00574 | AID 602244 | hit rate 0.36% among 360,000; in the data active = inhibition above about 34%, passing the limit was not always enough;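 also: antagonist mode with CXCL16 agonist at 10 nM final; 0% = 10 nM CXCL16 with DMSO and 100% = unstimulated wells without agonist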
# Target sequence (O00574 whole entry, looked up): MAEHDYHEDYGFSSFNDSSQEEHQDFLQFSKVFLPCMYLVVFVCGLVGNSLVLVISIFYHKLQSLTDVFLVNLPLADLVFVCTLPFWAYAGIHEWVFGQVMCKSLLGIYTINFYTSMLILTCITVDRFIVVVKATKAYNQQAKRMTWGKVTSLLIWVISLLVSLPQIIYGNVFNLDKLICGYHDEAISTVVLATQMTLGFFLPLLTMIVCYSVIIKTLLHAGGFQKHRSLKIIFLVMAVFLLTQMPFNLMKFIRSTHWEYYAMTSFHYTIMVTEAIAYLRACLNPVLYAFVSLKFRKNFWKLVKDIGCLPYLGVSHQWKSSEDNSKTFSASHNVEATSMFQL
# APJ ag: agonists of human APJ apelin receptor; P35414; CHO-K1 APJ PathHunter beta-arrestin, luminescence; 0% DMSO wells, 100% apelin; activation, % at 20 µM; hit rate 0.11% among 330,000; AID 2520;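 active = activation more than six SD over the plate average, tested at 20 µM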;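 also: 0% = DMSO alone and 100% = apelin-13 at 10 nM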
#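 Material: engineered CHO-K1 APJ arrestin reporter cells; amount: 1000 CHO-K1 reporter cells seeded per well; incubation: compound stimulation 90 min at 25 °C, detection 60 min; signal: luminescent beta-gal fragment complementation, chemiluminescent substrate; read-out basis: APJ agonist activity; controls: DMSO-only wells as negative, 10 nM Apelin-13 as positive control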
# EBI2 block: blocks human EBI2 receptor beta-arrestin signaling; AID 651636; hit rate 0.81% among 360,000; EBI2 beta-arrestin recruitment, luminescence, 7a,25-OHC stimulated; P32249; inhibition, % at 5 µM; in the data active = inhibition above about 38%;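 also: enzyme fragment complementation signal reports receptor beta-arrestin coupling in cells; 0% = agonist plus DMSO wells and 100% = wells without agonist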
# EBI2 conf: confirmation of human EBI2 receptor antagonists; EBI2 beta-arrestin luminescence, 7a,25-OHC antagonism; inhibition, % at 5 µM; hit rate 29% among 2,400; AID 651997; shares compounds with EBI2 block;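 active = inhibition of at least 50%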
# EBI2 agonist: activates EBI2, counter-screen for EBI2 antagonists | AID 652000 | 2,400 tested, under 10 active | activation, % at 5 µM | shares compounds with EBI2 block | EBI2-expressing cells, agonist mode, luminescence, 60 min; 0% vehicle, 100% 7α,25-dihydroxycholesterol control;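 active = activation of at least 50%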
# bGal cs: counter-screen for EBI2 antagonists: E. coli beta-galactosidase inhibition. AID 652176. inhibition, % at 5 µM. hit rate 1% among 2,400. shares compounds with EBI2 block. purified beta-galactosidase, luminescent Galacton Star, 15 min;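 active = replicate-average signal at least 3 plate SD below neutral wells, shown as high inhibition, flagging enzyme-inhibiting false positives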;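 also: 0% = DMSO wells with enzyme and 100% = wells lacking enzyme; higher means stronger loss of beta-gal luminescence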
# * hit, by the source's call; x = no result given. Compounds with a hit are over-represented: about 1.5% of the library has one in this group of screens.
SMILES,CCR6 antagonist,APJ antagonist,CXCR6 block,APJ ag,EBI2 block,EBI2 conf,EBI2 agonist,bGal cs
Cc1cc2c(cc1C)-c1c(ssc1=Nc1ccc(S(N)(=O)=O)cc1)C(C)(C)N2,32,17,8,-3,53*,58*,-1,-10
OC(COc1ccc(Cl)cc1)CSc1ccccn1 (stereo unspecified),18,6,-7,-3,52*,32,1,3
CC(NC(=O)COC(=O)/C=C/c1ccc(Cl)cc1)c1ccccc1 (stereo unspecified),15,-16,3,0,48*,15,-1,-11
CC(C)Nc1nc(Cl)nc(N(C#N)CN2C(=O)c3ccccc3C2=O)n1,17,0,20,-2,56*,53*,0,6
COc1ccccc1N1CCN(S(=O)(=O)CCNC(=O)COc2ccccc2)CC1,x,x,-10,x,68*,48,0,7
FC(F)(F)Oc1ccccc1C(c1nnnn1-c1ccc2c(c1)OCCO2)N1CCN(C/C=C/c2ccccc2)CC1 (stereo unspecified),x,x,21,x,81*,56*,1,4
CCN(CC)C(=S)Nc1ccc(OC(F)F)cc1,9,-15,2,0,22,x,x,x
O=C(C=Cc1ccccc1)N1CCCCC1,0,x,-3,x,21,x,x,x
CCOc1ccc(S(=O)(=O)N2CCN(C(=O)c3cc4ccccc4o3)CC2)cc1,35,-5,0,0,86*,56*,2,9
CC(=O)N1CCC(C(=O)N2c3ccccc3N=C(c3ccc4c(c3)OCO4)C2C(=O)NCc2ccccc2)CC1 (stereo unspecified),x,x,x,x,-7,x,x,x
COc1cccc(CN(C(=O)Cc2c[nH]c3ccccc23)C(C(=O)NC2CCCCC2)c2ccc(C)o2)c1 (stereo unspecified),21,-18,1,0,5,x,x,x
COc1cc2cc(C(c3nnnn3C3CCCC3)N(C)C3CCCCC3)c(=O)[nH]c2cc1OC (stereo unspecified),-7,-2,8,-2,58*,54*,2,3
Cc1c(C(=O)Nc2ccccc2)sc2nc(-c3ccccc3)cn12,13,-18,-10,2,44*,31,2,1
COc1ccc(-c2nc3ccc(C)cn3c2NCc2ccccc2)cc1SC1CCCCC1,10,-12,7,25,-28,x,x,x
Cc1cccc(C)c1NC(=O)C1(C)CN(S(C)(=O)=O)CC(=O)N1Cc1ccc2c(c1)OCO2 (stereo unspecified),x,x,x,x,0,x,x,x
c1ccc(-c2cc3nc(NCC4CC4)nc(NCC4CCCCC4)c3s2)cc1,x,x,8,x,56*,38,2,5
O=C(CN1CCN(Cc2ccccc2)CC1)N/N=C/c1ccc(Br)s1,1,-7,-4,-1,44*,33,2,2
Cc1cc2nc(-c3ccc(SCc4ccc(C#N)cc4)nc3)[nH]c2cc1C,-6,-7,-6,9,56*,40,0,-9
Cc1cccc(OCCNc2ccc(C(F)(F)F)cc2[N+](=O)[O-])c1,21,-12,-1,-3,-4,x,x,x
c1ccc(-c2cn(-c3ccccc3)c3ncnc(NCCCN4CCOCC4)c23)cc1,10,13,8,0,62*,18,-1,-10
COc1ccc(CN2CCN(C(=O)c3ccc(S(=O)(=O)N4CCCCCC4)cc3)CC2)cc1,-7,-18,1,2,-1,x,x,x
O=C(c1ccc(Cl)c(Cl)c1)N1CCN(Cc2ccc3c(c2)OCO3)CC1,12,4,-1,-2,57*,48,0,-20
O=C(c1cc2cc(Cl)ccc2[nH]1)N1CCN(c2ccc(F)cc2)CC1,-7,-14,-2,1,84*,75*,-1,-12
CCCc1nn(-c2ccccc2)c2c1C(c1cccs1)C(C#N)=C(N)O2 (stereo unspecified),-2,1,-3,2,53*,60*,-1,-4
Cc1ccc(C(=O)N2CCN(Cc3ccc4c(c3)OCO4)CC2)cc1C,14,2,-8,0,3,x,x,x
SMILES,CCR6 antagonist,APJ antagonist,CXCR6 block,APJ ag,EBI2 block,EBI2 conf,EBI2 agonist,bGal cs
COC(=O)c1c(NC2=NS(=O)(=O)c3ccccc32)sc2c1CCC(C(C)(C)C)C2 (stereo unspecified),27,x,13,x,0,x,x,x
O=C(NNc1ccc([N+](=O)[O-])cc1)c1ccco1,30,-9,14,7,-1,x,x,x
CC1(C(=O)Nc2cnc3ccccc3c2)CCN1C(=O)CC(c1ccccc1)c1ccccc1 (stereo unspecified),x,x,11,x,75*,55*,-1,-4
Cc1cc(Br)cn2c(Cc3ccccc3)c(-c3ccccc3)nc12,x,x,2,x,-2,x,x,x
CCn1c(SCC(=O)NNC(=O)c2ccc(OC)cc2)nnc1-c1ccco1,3,-35,2,-1,70*,50,2,5
Clc1ccc(-c2nc3c4ccccc4ccn3c2CC2CCCCC2)cc1,x,x,1,x,19,x,x,x
O=C(COc1ccc(Cl)cc1)N1CCN(S(=O)(=O)c2cc(F)ccc2F)CC1,x,x,-4,x,87*,68*,2,5
O=C1c2ccccc2C(=O)N1C1C=CC=CC=C1,x,x,2,x,-9,x,x,x
Cc1ccc(S(=O)(=O)NC(=O)C2(C)CCN2C(=O)C2(c3ccc(Cl)cc3)CCC2)nc1 (stereo unspecified),x,x,-2,x,2,x,x,x
Cc1ccc(OCCNC(=O)c2cccc(Oc3ccc(C(F)(F)F)cc3[N+](=O)[O-])c2)cc1,-1,8,-7,-2,40*,25,0,1
CC(C)(C)C(=O)Nc1cccc(OC(F)(F)C(F)Cl)c1 (stereo unspecified),-8,-10,-6,0,-1,x,x,x
COCCN1C(=O)c2cc(C(=O)Nc3ccc(C)c(F)c3)ccc2C1Nc1ccc(C)c(F)c1 (stereo unspecified),-3,-6,-10,4,86*,65*,-1,-14
CN(N=Nc1ccc([N+](=O)[O-])cc1)c1ccccc1,11,17,-7,-2,2,x,x,x
C[C@@H](C(=O)NC1CCN(Cc2ccccc2)CC1)N1C(=O)N2CCc3c([nH]c4ccccc34)[C@@]2(C)C1=O,-1,1,-4,5,-4,x,x,x
Cc1cccc(NC(=O)[C@@H]2CCCN2C(=O)OC(C)(C)C)c1C,10,10,6,-2,-4,x,x,x
COc1ccc(C2CC(c3ccccc3)=NN2C(=O)COC(=O)c2ccc(S(C)(=O)=O)cc2)cc1 (stereo unspecified),5,-4,0,10,-10,x,x,x
